In ChEMBL document CHEMBL3612004, “Primaquine-pyrimidine hybrids: synthesis and dual-stage antiplasmodial activity” (Eur J Med Chem, 2015):
Calls of active or inactive are those of the source. No cut-off for these calls is given here.

What was measured:
Plasmodium falciparum = experiment: Antiplasmodial activity against blood stage of chloroquine-sensitive Plasmodium falciparum NF54 by parasite lactate dehydrogenase assay; format: functional, organism-based
How it was run: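 Asexual P. falciparum was kept in continuous culture (modified Trager–Jensen) and read out by parasite lactate dehydrogenase. DMSO stocks were 20 mg/ml, tested as suspensions and diluted 2-fold in complete medium to 10 concentrations. Chloroquine and artesunate served as references. IC50 came from non-linear dose–response fitting; values are the mean of three observations.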

Plasmodium berghei [1] = experiment: Antiplasmodial activity against liver-stage of Plasmodium berghei expressing firefly luciferase infected in human Huh-7 cells after 48 hrs by bioluminescence assay; format: functional, organism-based; details: Huh-7, Liver
How it was run: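 Huh-7 hepatoma cells were grown in RPMI 1640 with 10% FBS, NEAA, glutamine and 10 mM HEPES pH 7, at 37 °C and 5% CO2, and seeded at 1.0 × 10^4 per well the day before. Compound medium went on about 1 h before fresh A. stephensi sporozoites of firefly-luciferase P. berghei, followed by centrifugation at 1700 g for 5 min. Luminescence was read 48 h post-infection, and IC50 came from dose–response.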

[2] = Cytotoxicity against human HuH7 cells assessed as cell viability by Alamar Blue assay; format: cell-based, Huh-7
How it was run: (§1)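 Huh-7 viability was measured by Alamar Blue in parallel with the 48 h sporozoite infection assay, in RPMI 1640/10% FBS/HEPES medium at 37 °C and 5% CO2. The initial screen tested each compound at […], scoring cell confluence and proliferation.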

[3] = Cytotoxicity against human HuH7 cells assessed as effect on cell proliferation at 1 to 10 uM by Alamar Blue assay; format: cell-based; details: huh-7, 10 µM; how it was run: as §1
[4] = Selectivity index, ratio of CC50 for human HuH7 cells to IC50 for liver-stage of Plasmodium berghei expressing firefly luciferase infected in human Huh-7 cells; format: functional
Plasmodium berghei [5] = experiment: Ratio of primaquine IC50 to compound IC50 for liver-stage of Plasmodium berghei expressing firefly luciferase infected in human Huh-7 cells; format: functional
Plasmodium berghei [6] = experiment: Antiplasmodial activity against Plasmodium berghei ANKA expressing luciferase infected in C57Bl/6J mouse assessed as reduction of liver parasite load at 50 mg/kg, po administered 8 hrs prior to parasite infection measured after 24 hrs; format: functional, organism-based; details: in the assay text read “measured after 47 hrs” for “measured after 24 hrs”
How it was run: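 C57Bl/6J mice were inoculated intravenously with 5 × 10^3 luciferase-expressing P. berghei ANKA sporozoites from A. stephensi salivary glands. Drug was given at 50 mg/kg by oral gavage as a sunflower-oil suspension from a DMSO stock, 8 h before, at, and 24 h after infection; controls got vehicle. Livers were homogenized in guanidine thiocyanate denaturing solution 47 h post-infection to quantify parasite load.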

IC50 (Plasmodium falciparum)	IC50 (Plasmodium berghei [1])	Structure (SMILES)	CC50 [2]	Activity [3]	Ratio CC50/IC50 [4]	Ratio IC50 (Plasmodium berghei [5])	Activity (Plasmodium berghei [6])
4.32 µM	1.26 µM	CCOC(=O)c1c(C)nc(NCCCC(C)Nc2cc(OC)cc3cccnc23)nc1-c1ccccc1 (stereo unspecified)	> 100 µM	Non-toxic	>79.3	6.7	
2 µM		COC(=O)c1c(C)nc(NCCCC(C)Nc2cc(OC)cc3cccnc23)nc1C (stereo unspecified)		Non-toxic			
3.78 µM	1.86 µM	CCOC(=O)c1c(C)nc(NCCCC(C)Nc2cc(OC)cc3cccnc23)nc1C (stereo unspecified)	61 µM	Non-toxic	32.6		
	0.0018 µM	O=C1C(O)=C([C@H]2CC[C@H](c3ccc(Cl)cc3)CC2)C(=O)c2ccccc21 [ATOVAQUONE]					
2.67 µM	1.5 µM	COc1cc(NC(C)CCCNc2nc(C)c(C(=O)OC(C)C)c(-c3cccc([N+](=O)[O-])c3)n2)c2ncccc2c1 (stereo unspecified)	> 100 µM	Non-toxic	>66.6		inactive
1.93 µM		COc1cc(NC(C)CCCNc2nc(C)c(C(=O)OC(C)C)c(-c3ccc([N+](=O)[O-])cc3)n2)c2ncccc2c1 (stereo unspecified)		Non-toxic			
2.79 µM		COc1cc(NC(C)CCCNc2nc(C)c(C(=O)OC(C)C)c(-c3ccccc3[N+](=O)[O-])n2)c2ncccc2c1 (stereo unspecified)		Non-toxic			
3.43 µM		CCOC(=O)c1c(C)nc(NCCCC(C)Nc2cc(OC)cc3cccnc23)nc1-c1ccc(F)cc1 (stereo unspecified)		Non-toxic			
3.28 µM	1.57 µM	CCOC(=O)c1c(C)nc(NCCCC(C)Nc2cc(OC)cc3cccnc23)nc1-c1ccc(OC)cc1 (stereo unspecified)	> 100 µM	Non-toxic	>63.6		
0.0044 µM		C[C@H]1[C@H](OC(=O)CCC(=O)O)O[C@@H]2O[C@@]3(C)CC[C@H]4[C@H](C)CC[C@@H]1[C@@]24OO3 [ARTESUNATE]					
4.8 µM		COc1cc(NC(C)CCCNc2nc(C)c(C(=O)OC(C)C)c(-c3ccccc3)n2)c2ncccc2c1 (stereo unspecified)		Non-toxic			

Structure (SMILES)	IC50 (Plasmodium falciparum)	IC50 (Plasmodium berghei [1])	CC50 [2]	Activity [3]	Ratio CC50/IC50 [4]	Ratio IC50 (Plasmodium berghei [5])	Activity (Plasmodium berghei [6])
COc1cc(NC(C)CCCN)c2ncccc2c1 (stereo unspecified) [PRIMAQUINE]	0.892 µM	8.43 µM					
